Source: PMC3501270 (Bioorganic & medicinal chemistry, 2012)

Assays:
[1] = system: Smo-633 receptor and βarr2-GFP; experiment: Smo/βarr2-GFP translocation primary high-throughput confocal imaging assay; format: cell-based; settings: U2OS cells stably expressing Smo-633 and βarr2-GFP; 5 µM, 6 hours
Hh-dependent hair growth = experiment: Hh-dependent hair regrowth after depilation; format: in vivo, mouse; settings: C57BL female mice, topical 30 µl of 0.5 mM daily for 2 weeks
Procedure, shortened: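 Eight-week-old female C57BL/6 mice in telogen phase had the dorsum shaved. The lower half of the shaved area was depilated with Nair for 2 min and rinsed with water. Test compound in 95% acetone/5% DMSO, or vehicle alone, was applied topically to the depilated skin. Brief 3% isoflurane anaesthesia was used for all procedures. Five mice per group; hair regrowth assessed at 2 weeks.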

[2] = Storage stability in solution; format: physicochemical; settings: room temperature, DMSO or methanolic solution, 1 week
[3] = molecular target: Smo-D473H mutant receptor (Homo sapiens, UniProt Q99835, D473H); format: binding; settings: for displacement of [3H]-cyclopamine from Smo-D473H: U2OS cells overexpressing Smo-D473H, competitor up to 10 µM
Sequence of Smo-D473H mutant receptor (Q99835 28-787 D473H): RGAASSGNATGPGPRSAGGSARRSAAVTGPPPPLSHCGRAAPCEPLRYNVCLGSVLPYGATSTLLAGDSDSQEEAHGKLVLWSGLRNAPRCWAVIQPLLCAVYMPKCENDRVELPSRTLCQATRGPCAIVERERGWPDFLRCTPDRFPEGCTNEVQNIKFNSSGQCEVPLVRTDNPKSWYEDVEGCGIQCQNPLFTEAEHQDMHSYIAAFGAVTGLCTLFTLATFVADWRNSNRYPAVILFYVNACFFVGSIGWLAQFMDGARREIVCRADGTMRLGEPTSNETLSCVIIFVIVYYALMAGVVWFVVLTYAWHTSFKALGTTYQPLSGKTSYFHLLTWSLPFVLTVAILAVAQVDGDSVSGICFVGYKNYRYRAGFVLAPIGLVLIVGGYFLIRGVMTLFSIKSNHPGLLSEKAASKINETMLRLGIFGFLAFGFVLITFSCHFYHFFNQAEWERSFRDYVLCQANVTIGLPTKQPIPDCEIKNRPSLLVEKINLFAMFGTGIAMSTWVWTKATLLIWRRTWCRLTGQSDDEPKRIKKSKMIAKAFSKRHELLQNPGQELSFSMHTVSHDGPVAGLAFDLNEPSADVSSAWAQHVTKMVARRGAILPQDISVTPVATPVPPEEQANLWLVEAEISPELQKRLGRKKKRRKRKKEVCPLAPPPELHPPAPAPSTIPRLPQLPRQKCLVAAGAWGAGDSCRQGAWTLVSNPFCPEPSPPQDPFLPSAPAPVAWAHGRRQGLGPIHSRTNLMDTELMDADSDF

wild-type Smo = wild-type Smo (Homo sapiens, UniProt Q99835); format: binding; settings: 25 nM [3H]-cyclopamine; competitor 0 – 10 µM
Sequence of wild-type Smo (Q99835 28-787): as the sequence (Q99835 28-787 D473H) above, with H446D counted along it

[4] = molecular target: vasopressin2 receptor (V2R) (Homo sapiens, UniProt P30518); experiment: V2R/βarr2-GFP aggregation control assay; format: cell-based; settings: arginine vasopressin stimulated cells; Supplementary Figure 3
Sequence of vasopressin2 receptor (V2R) (P30518 whole entry, species assumed): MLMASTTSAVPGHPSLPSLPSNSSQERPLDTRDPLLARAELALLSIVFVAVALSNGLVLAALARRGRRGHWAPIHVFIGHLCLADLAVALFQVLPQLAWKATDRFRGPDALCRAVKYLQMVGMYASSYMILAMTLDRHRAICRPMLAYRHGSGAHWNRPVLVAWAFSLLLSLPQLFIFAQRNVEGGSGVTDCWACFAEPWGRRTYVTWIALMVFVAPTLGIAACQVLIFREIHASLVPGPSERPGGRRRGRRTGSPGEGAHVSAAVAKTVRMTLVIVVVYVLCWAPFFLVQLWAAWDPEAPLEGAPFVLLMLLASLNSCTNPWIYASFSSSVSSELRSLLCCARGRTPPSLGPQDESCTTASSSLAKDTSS

[5] = system: Shh-induced Gli reporter activity; settings: 1 µM concentration; cited from earlier work

Row | Structure (SMILES) | inhibition of intracellular βarr2-GFP aggregation [1] | Hh-induced hair growth (Hh-dependent hair growth) | activity after storage in solution [2] | displacement of [3H]-cyclopamine from Smo-D473H [3] | right shift in affinity, SmoD473H versus wild-type Smo ([3]; ratio of Ki mutant / wild-type) | displacement of [3H]-cyclopamine from wild-type Smo (wild-type Smo) | aggregation of V2R and βarr2-GFP [4] | binding affinity to the mutant receptor (Ki not determinable) ([3]; Smo-D473H, up to 10 uM) | inhibition of Gli-reporter activity at 1 µM [5]
1 | O=C(NC1CCN(Cc2ccc(N3CCC(NC(=O)c4cccc(-c5cccnc5)c4)CC3)nc2)CC1)c1cccc(-c2cccnc2)c1 [Compound A8] | confirmed | largely inhibited | retained activity | completely displace | approximately 13 fold | completely displaced | not inhibited |  | 
2 | CS(=O)(=O)c1ccc(C(=O)Nc2ccc(Cl)c(-c3ccccn3)c2)c(Cl)c1 [GDC-0449, Vismodegib] |  |  |  | only partially displaced |  | completely displaced |  |  | 
3 | Cc1c(C(=O)Nc2ccc(N3C[C@@H](C)O[C@@H](C)C3)nc2)cccc1-c1ccc(OC(F)(F)F)cc1 [LDE-225, Erismodegib] |  |  |  | largely ineffective |  | completely displaced |  | too weak | 
4 | CC1=C2C[C@H]3[C@@H](CC=C4C[C@@H](O)CC[C@@]43C)[C@@H]2CC[C@]12O[C@@H]1C[C@H](C)CN[C@H]1[C@H]2C [cyclopamine] | inhibits the aggregation of βarr2-GFP |  |  | completely displace |  | completely displaced |  |  | strong inhibition
